In PubChem BioAssay AID821 (SRMLSC, 2007):
The source made the active and inactive calls.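 Rule for the calls: active = compounds whose fitted half-maximal concentration for reducing fibroblast viability is 100 µM or lower; inactive = the rest.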

assay: LL 47 lung fibroblast growth inhibition, concentration-response, selectivity test for endothelial growth inhibitor program, cellular, luminescent ATP readout (AID 821); settings: LL 47 lung fibroblast viability, ATP luminescence; at 20 µM (top of the series);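 note: 100% = median of untreated cell-only wells and 0% = no luminescence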
Method in brief: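 Assay system: LL 47 human lung fibroblast cells | Amount: 1,150 cells/well | Schedule: 72 h exposure, 37 °C | Measured by: CellTiter-Glo luminescence | Measure: Percent viability relative to untreated wells, EC50 via 4-parameter fit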

SMILES	viability
Brc1ccccc1OCCCn1cnc2ccccc21	111% (inactive)
CC1CC(C)(C)CC2(C1)NC(=S)N(c1ccccc1)N2 (stereo not drawn)	109% (inactive)
COc1ccc(CN2CCn3ncc(C(=O)Nc4cc(C)cc(C)c4)c3C2=O)cc1	105% (inactive)
CCN(CC(O)Cn1c2ccccc2c2ccccc21)S(=O)(=O)c1ccc(C)cc1 (stereo not drawn)	96.4% (inactive)
Cc1nc2cc(N3CCCCC3)c(NC(=O)c3cccnc3)cc2c(=O)n1Cc1ccccc1	91.8% (inactive)
Cc1ccccc1N1C(=O)CC(Sc2nnc(-c3ccccc3)o2)C1=O (stereo not drawn)	90.5% (inactive)
Cc1ccc(-n2c(SCC(=O)Nc3nccs3)nc3c(c2=O)SCC3)cc1	107% (inactive)
O=c1[nH]c(=O)n(Cc2ccccc2)c2nc(-c3ccco3)cc(C(F)(F)F)c12	81% (inactive)
CN1CCN(c2ccccc2NC(=O)c2ccc(-c3ccc(Cl)cc3Cl)o2)CC1	88.2% (inactive)
C=C(C)COc1ccc(-c2n[nH]c(C)c2Oc2ccccc2OC)c(O)c1	94.7% (inactive)
CCOC(=O)c1ccc(NC(=O)CCc2nc(-c3ccc(C)cc3)no2)cc1	98.6% (inactive)
CC[n+]1cc(-c2ccccc2)nc(N2CCOCC2)n1	99.9% (inactive)
CCCc1cc(C(=O)Cc2ccc(F)cc2)c(O)cc1O	96.5% (inactive)
COc1cc2c(C(=O)NCc3ccc4c(c3)OCO4)cn(CC(C)C)c(=O)c2cc1OC	106% (inactive)
CC1=C(C)CS(=O)N(S(=O)(=O)c2ccc(Cl)cc2)C1 (stereo not drawn)	106% (inactive)
Cc1ccc(C(C#N)c2ccc(C(=O)c3ccc(F)cc3)cc2)cc1 (stereo not drawn)	97.1% (inactive)
CCCc1ccc(-c2cc(NC(=O)CSc3n[nH]c(N)n3)n(-c3ccccc3)n2)cc1	100% (inactive)
CSc1nc2c(cnn2-c2ccc(C)c(C)c2)c(=O)[nH]1	93.2% (inactive)
CCOc1ccc(Nc2oc(-c3ccc(Cl)cc3)nc2C#N)cc1	106% (inactive)
COc1ccc2cc3cc(C(=O)NCCc4ccc(OC)c(OC)c4)oc3nc2c1	109% (inactive)
CCn1c2c(c3cc(Br)ccc31)CCC/C2=N\O	85.2% (inactive)
Cn1c(=O)c2c(ncn2CC(=O)Nc2nc(-c3ccccc3Cl)cs2)n(C)c1=O	110% (inactive)
COc1ccc(-n2c(SCC(=O)Nc3sc4c(c3C#N)CCCC4)nnc2-c2ccc(O)cc2)cc1	94.1% (inactive)

SMILES	viability
CCC(C)[C@@H](NC(=O)OC(C)(C)C)c1nnc(S(=O)(=O)Cc2cccc(C)c2)o1 (stereo partly drawn)	91.4% (inactive)
O=C1CCn2nc(-c3ccc(Cl)cc3)cc2N1	104% (inactive)
CCOC(=O)c1c(N)sc2c(OC)c(Br)ccc12	109% (inactive)
COc1ccc(Cl)c(N2CCN(CCCNC(=O)Nc3ccc(C)cc3)CC2)c1	84.9% (inactive)
COC(=O)c1cc(COc2ccc3c(c2)oc(=O)c2ccccc23)c(C)o1	120% (inactive)
CCOC(=O)c1c(NC(=O)COc2ncnc3sccc23)sc2c1CCC2	83.6% (inactive)
Cc1nn(Cc2ccc(Cl)c(Cl)c2)c(C)c1NC(=O)c1cc(-c2ccc3c(c2)OCO3)on1	94.2% (inactive)
CCCCc1ccc(Nc2nc(CCC)cc(=O)[nH]2)cc1	91% (inactive)
CCCOC(=O)c1ccc(Oc2cn[nH]c2-c2ccc(OC)cc2O)cc1	86.6% (inactive)
COc1ccc2cc3cc(C(=O)Nc4ccc5c(c4)OCO5)oc3nc2c1	88.3% (inactive)
Cc1cccc(N2CCN(C(=O)c3ccc4nc(-c5ccco5)c(-c5ccco5)nc4c3)CC2C)c1 (stereo not drawn)	105% (inactive)
Cc1ccc2c(c1)c1c(n2CC(O)Cn2c(C)nc3ccccc32)CCCC1 (stereo not drawn)	95.1% (inactive)
Cc1cc(NC(=O)c2cccc(S(=O)(=O)N3CC(c4ccccc4)CC3=O)c2)no1 (stereo not drawn)	98.4% (inactive)
CC(=O)Oc1ccc(N(C(C)=O)S(=O)(=O)c2cccs2)c2ccccc12	95.7% (inactive)
Cc1cccc(C)c1N1CCN(c2ccc3nnc(C(F)(F)F)n3n2)CC1	81.7% (inactive)
COc1ccc(-c2nnc(SCCc3ccccc3)n2N)cc1	113% (inactive)
O=C(Nc1cccc(-c2nnc(-c3ccccc3)o2)c1)c1ccc(Br)o1	118% (inactive)
OCCN1CCN(c2nc(-c3ccccc3)c3cc(Cl)ccc3n2)CC1	85% (inactive)
Clc1ccccc1-c1ccc(/C=N/n2cnnc2)o1	111% (inactive)
CCc1ccc(-c2nc(CN3CCC(C(=O)NCc4ccc(F)cc4)CC3)c(C)o2)cc1	103% (inactive)
CCn1c(Cc2ccc(OC)cc2)nnc1SCC(=O)Nc1cccc(C(=O)OC)c1	96.9% (inactive)
CCOc1ccc(-c2n[nH]c(C)c2Oc2ccc(OC)cc2)c(O)c1	93.9% (inactive)
NC(=O)Cc1c[nH]c2cccc(O)c12	111% (inactive)

SMILES	viability
CCOc1ccc(OCc2ccc(C(=O)NCC3CCCO3)o2)cc1 (stereo not drawn)	109% (inactive)
CCOc1ccc2nc(NC(=O)CN3CCC(n4nnc5cc(F)ccc54)CC3)sc2c1	82.7% (inactive)
COc1cc(-c2nnc(COc3ccc4cc(Br)ccc4c3)o2)cc(OC)c1OC	127% (inactive)
COc1ccc(NC(=O)c2ccccc2NC(=O)COc2ccccc2)cc1	93.3% (inactive)
CCn1c(=N)n(CC(=O)C23CC4CC(CC(C4)C2)C3)c2ccccc21	86% (inactive)
Cc1ccc(S(=O)(=O)c2c(C)nn(C(C)(C)C)c2OC(=O)c2ccc(Br)o2)cc1	103% (inactive)
CC(=O)n1cc(-c2ccncc2)c2ccccc21	98.4% (inactive)
C/C(CC1CC2=C(CC1(C)C)C(C)(C)CCC2)=N\NC(N)=S (stereo not drawn)	87.7% (inactive)
COc1cc(/C=c2\s/c(=C(/C#N)C(=O)N3CCCC3)n(-c3ccccc3)c2=O)ccc1O	104% (inactive)
Cc1cc(S(=O)(=O)N2CCN(Cc3ccc4c(c3)OCO4)CC2)cc(C)c1N1CCCC1=O	100% (inactive)
O=S1(=O)c2ccccc2N=NN1Cc1cc(Cl)cc(Cl)c1	84.5% (inactive)
CC1(c2ccccc2)CC(C)(C)N2C(=O)C3(C(C#N)=C(N)Oc4cc(O)ccc43)c3cccc1c32 (stereo not drawn)	87.7% (inactive)
Cc1cc(/C=C2\C(=N)N3C(SCc4ccccc4)=NSC3=NC2=O)c(C)n1Cc1ccccc1	92.2% (inactive)
CC1=C(C)CS(=O)N(S(=O)(=O)c2ccccc2)C1 (stereo not drawn)	86.9% (inactive)
CN1C(=O)C(O)(CC(=O)c2cccc(-n3cccc3)c2)c2ccccc21 (stereo not drawn)	93.7% (inactive)
Cc1c(CCOC(=O)C2C3CC4CC(C3)CC2C4)sc[n+]1CC(=O)c1ccc(Br)cc1 (stereo not drawn)	93.4% (inactive)
Cc1cccc2c1N(CCCOc1ccc(C(C)(C)C)cc1)C(=O)C2=O	92.2% (inactive)
Cc1nc2ccccc2c2oc(C(=O)NCc3ccc4c(c3)OCO4)cc12	102% (inactive)
O=C(CSc1ncnc2c1oc1ccccc12)Nc1nc2ccccc2s1	105% (inactive)
CC(=O)c1c(C)[nH]c(C(=O)CSc2nnc(-c3ccccc3)n2Cc2ccc3c(c2)OCO3)c1C	94.2% (inactive)
CCCCC[n+]1ccn(C2=C([O-])c3ccccc3C(=O)/C2=N\S(=O)(=O)c2ccccc2)c1	86.4% (inactive)
CNC(=O)c1ccc(-c2sc3nc(N4CCOCC4)c4c(c3c2N)CCCC4)o1	90.4% (inactive)
